Experiments:
Hepatitis C virus = experiment: Antiviral activity against Hepatitis C virus genotype 1b Con1 after 4 days by cell-based replicon assay; type: functional, organism-based, Hepacivirus hominis; conditions: isolate Con1, 96 h
[1] = Inhibition of Hepatitis C virus genotype 1a H77 recombinant NS3/4A protease expressed in Escherichia coli BL21 (DE3) cell using Ac-Asp-Glu-Asp(EDANS)-Glu-Glu-Abu[C(O)-O]-Ala-Ser-Lys(DABCYL)-NH2 as substrate by FRET assay; set-up: species or system Hepatitis C virus (isolate H77)
[2] = Cytotoxicity against human HuH7 cells; type: cell-based; conditions: Huh-7 cells
[3] = AUC in intraduodenally dosed Sprague-Dawley rat plasma measured over 4 hrs by LC/MS/MS analysis; type: ADME, organism-based; set-up: time < 4 hr, route intraduodenal; conditions: Sprague-Dawley, plasma
Method in brief: (§1)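 Abbreviated rat screen: surgically prepared rats were dosed intraduodenally. Plasma was sampled over 4 h, and liver was collected at the 4 h end point. Plasma was precipitated with two volumes of ACN plus internal standard. Liver was weighed and homogenized in 2 volumes of 20% Hanks buffered salt solution/80% ACN. Both were quantified by LC/MS/MS.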

Liver = experiment: Drug uptake in intraduodenally dosed Sprague-Dawley rat liver measured per gm of tissue over 4 hrs by LC/MS/MS analysis; type: ADME, organism-based; conditions: in vivo, other; method in brief: as §1

SMILES | EC50 (Hepatitis C virus) [nM] | IC50 [1] [nM] | CC50 [2] [nM] | AUC at 4 h [3] [µM·h] | Drug uptake (Liver) [ng]
C=C[C@@H]1C[C@]1(NC(=O)[C@@H]1C[C@@H](Oc2nccc3cc(-n4cccn4)ccc23)CN1C(=O)[C@@H](NC(=O)OC(C)(C)C)C(C)(C)C)C(=O)NS(=O)(=O)C1CC1 | 64 | 4 | 94000 |  | 
C=C[C@@H]1C[C@]1(NC(=O)[C@@H]1C[C@@H](Oc2nccc3cc(C)ccc23)CN1C(=O)[C@@H](NC(=O)OC(C)(C)C)C(C)(C)C)C(=O)NS(=O)(=O)C1CC1 | 100 | 4 | 92000 |  | 
C=C[C@@H]1C[C@]1(NC(=O)[C@@H]1C[C@@H](Oc2cc(-c3ccccc3)nc3cc(OC)ccc23)CN1C(=O)[C@@H](NC(=O)OC(C)(C)C)C(C)(C)C)C(=O)NS(=O)(=O)C(C)C | 97 | 19 |  |  | 
C=C[C@@H]1C[C@]1(NC(=O)[C@@H]1C[C@@H](Oc2cc(-c3ccccc3)nc3cc(OC)ccc23)CN1C(=O)[C@@H](NC(=O)OC(C)(C)C)C(C)(C)C)C(=O)NS(=O)(=O)C1CCCC1 | 170 | 71 |  |  | 
C=C[C@@H]1C[C@]1(NC(=O)[C@@H]1C[C@@H](Oc2cc(-c3ccccc3)nc3cc(OC)ccc23)CN1C(=O)CNC(=O)OC(C)(C)C)C(=O)NS(=O)(=O)C1CC1 | 893 | 16 |  |  | 
C=C[C@@H]1C[C@]1(NC(=O)[C@@H]1C[C@@H](Oc2cc(-c3ccccc3)nc3cc(OC)ccc23)CN1C(=O)[C@@H](NC(=O)OC(C)(C)C)C(C)(C)C)C(=O)NS(=O)(=O)C1CCCCC1 | 210 | 149 |  |  | 
C=C[C@@H]1C[C@]1(NC(=O)[C@@H]1C[C@@H](Oc2ncc(Cl)c3ccccc23)CN1C(=O)[C@@H](NC(=O)OC(C)(C)C)C(C)(C)C)C(=O)NS(=O)(=O)C1CC1 | 41 | 8 | 45000 |  | 
C=C[C@@H]1C[C@]1(NC(=O)[C@@H]1C[C@@H](Oc2nccc3cc(OCC)ccc23)CN1C(=O)[C@@H](NC(=O)OC(C)(C)C)C(C)(C)C)C(=O)NS(=O)(=O)C1CC1 | 12 | 3 | 74000 | 1.83 | 14630
C=C[C@@H]1C[C@]1(NC(=O)[C@@H]1C[C@@H](Oc2cc(-c3ccccc3)nc3cc(OC)ccc23)CN1C(=O)[C@@H](NC(=O)OC(C)(C)C)C(C)(C)C)C(=O)NS(=O)(=O)CC | 133 | 6 |  |  | 
C=C[C@@H]1C[C@]1(NC(=O)[C@@H]1C[C@@H](Oc2nccc3c(C)cccc23)CN1C(=O)[C@@H](NC(=O)OC(C)(C)C)C(C)(C)C)C(=O)NS(=O)(=O)C1CC1 | 40 | 5 | 89000 | 6.36 | 160300
C=C[C@@H]1C[C@]1(NC(=O)[C@@H]1C[C@@H](Oc2nc(-c3ccccc3)cc3ccccc23)CN1C(=O)[C@@H](NC(=O)OC(C)(C)C)C(C)(C)C)C(=O)NS(=O)(=O)C1CC1 | 9 | 3 | 12000 |  | 
C=C[C@@H]1C[C@]1(NC(=O)[C@@H]1C[C@@H](Oc2cc(-c3ccccc3)nc3cc(OC)ccc23)CN1C(=O)[C@@H](NC(=O)OC(C)(C)C)C(C)(C)C)C(=O)NS(C)(=O)=O | 600 | 36 |  |  | 
C=C[C@@H]1C[C@]1(NC(=O)[C@@H]1C[C@@H](Oc2nccc3cc(N4CCOCC4)ccc23)CN1C(=O)[C@@H](NC(=O)OC(C)(C)C)C(C)(C)C)C(=O)NS(=O)(=O)C1CC1 | 26 | 3 | > 100000 | 0.46 | 1018
C=C[C@@H]1C[C@]1(NC(=O)[C@@H]1C[C@H](Oc2nccc3cc(OC)ccc23)CN1C(=O)[C@@H](NC(=O)OC(C)(C)C)C(C)(C)C)C(=O)NS(=O)(=O)C1CC1 |  | 5000 |  | 0.25 | 3058
C=C[C@@H]1C[C@]1(NC(=O)[C@@H]1C[C@@H](Oc2nccc3c(F)cccc23)CN1C(=O)[C@@H](NC(=O)OC(C)(C)C)C(C)(C)C)C(=O)NS(=O)(=O)C1CC1 | 94 | 55 | > 100000 |  | 
C=C[C@@H]1C[C@]1(NC(=O)[C@@H]1C[C@@H](Oc2nccc3cc(C#N)ccc23)CN1C(=O)[C@@H](NC(=O)OC(C)(C)C)C(C)(C)C)C(=O)NS(=O)(=O)C1CC1 | 586 | 4 | > 100000 |  | 

SMILES | EC50 (Hepatitis C virus) [nM] | IC50 [1] [nM] | CC50 [2] [nM] | AUC at 4 h [3] [µM·h] | Drug uptake (Liver) [ng]
C=C[C@@H]1C[C@]1(NC(=O)[C@@H]1C[C@@H](Oc2ccnc(-c3ccccc3)c2)CN1C(=O)[C@@H](NC(=O)OC(C)(C)C)C(C)(C)C)C(=O)NS(=O)(=O)C1CC1 | 267 | 10 |  |  | 319
C=C[C@@H]1C[C@]1(NC(=O)[C@@H]1C[C@@H](Oc2nccc3cc(Cl)ccc23)CN1C(=O)[C@@H](NC(=O)OC(C)(C)C)C(C)(C)C)C(=O)NS(=O)(=O)C1CC1 | 833 | 36 | 44000 |  | 
C=C[C@@H]1C[C@]1(NC(=O)[C@@H]1C[C@@H](Oc2cc(-c3ccccc3)nc3cc(OC)ccc23)CN1C(=O)[C@@H](NC(=O)OC(C)(C)C)C(C)(C)C)C(=O)NS(=O)(=O)c1ccccc1 | 20 | 8 |  |  | 
C=C[C@@H]1C[C@]1(NC(=O)[C@@H]1C[C@@H](Oc2nccc3c(N4CCOCC4)cccc23)CN1C(=O)[C@@H](NC(=O)OC(C)(C)C)C(C)(C)C)C(=O)NS(=O)(=O)C1CC1 | 966 | 96 | > 100000 |  | 
C=C[C@@H]1C[C@]1(NC(=O)[C@@H]1C[C@@H](Oc2cc(-c3ccccc3)nc3cc(OC)ccc23)CN1C(=O)[C@@H](N)C(C)(C)C)C(=O)NS(=O)(=O)C1CC1 | 860 | 30 |  |  | 
C=C[C@@H]1C[C@]1(NC(=O)[C@@H]1C[C@@H](Oc2ccc3ccccc3n2)CN1C(=O)[C@@H](NC(=O)OC(C)(C)C)C(C)(C)C)C(=O)NS(=O)(=O)C1CC1 | 268 | 23 |  | 0.279 | 52094
C=C[C@@H]1C[C@]1(NC(=O)[C@@H]1C[C@@H](Oc2nccc3cc(C(=O)N(C)C)ccc23)CN1C(=O)[C@@H](NC(=O)OC(C)(C)C)C(C)(C)C)C(=O)NS(=O)(=O)C1CC1 | 11000 | 476 | > 100000 |  | 
C=C[C@@H]1C[C@]1(NC(=O)[C@@H]1C[C@@H](Oc2cc(-c3ccccc3)nc3cc(OC)ccc23)CN1C(=O)[C@@H](NC(=O)OC(C)(C)C)C(C)(C)C)C(=O)NS(=O)(=O)C1CCC1 | 29 | 7 |  |  | 
C=C[C@@H]1C[C@]1(NC(=O)[C@@H]1C[C@@H](Oc2ccncc2)CN1C(=O)[C@@H](NC(=O)OC(C)(C)C)C(C)(C)C)C(=O)NS(=O)(=O)C1CC1 | 25000 | 84 |  |  | 
COc1ccc2c(O[C@@H]3C[C@@H](C(=O)NC4(C(=O)NS(=O)(=O)C5CC5)CC4)N(C(=O)[C@@H](NC(=O)OC(C)(C)C)C(C)(C)C)C3)cc(-c3ccccc3)nc2c1 | 437 | 12 |  |  | 
C=C[C@@H]1C[C@]1(NC(=O)[C@@H]1C[C@@H](Oc2nccc3cc(O)ccc23)CN1C(=O)[C@@H](NC(=O)OC(C)(C)C)C(C)(C)C)C(=O)NS(=O)(=O)C1CC1 | 67 | 3 | > 100000 |  | 
C=C[C@@H]1C[C@]1(NC(=O)[C@@H]1C[C@@H](Oc2cc(-c3ccccc3)nc3cc(OC)ccc23)CN1C(=O)[C@@H](NC(=O)OC)C(C)(C)C)C(=O)NS(=O)(=O)C1CC1 | 32 | 1 |  | 0.009 | 156
C=C[C@@H]1C[C@]1(NC(=O)[C@@H]1C[C@@H](Oc2ccnc3cc(OC)ccc23)CN1C(=O)[C@@H](NC(=O)OC(C)(C)C)C(C)(C)C)C(=O)NS(=O)(=O)C1CC1 | 26 | 5 |  | 0.015 | 620
C=C[C@@H]1C[C@]1(NC(=O)[C@@H]1C[C@@H](Oc2nccc3cc(C(C)(C)C)ccc23)CN1C(=O)[C@@H](NC(=O)OC(C)(C)C)C(C)(C)C)C(=O)NS(=O)(=O)C1CC1 | 209 | 31 | 15000 |  | 
C=C[C@@H]1C[C@]1(NC(=O)[C@@H]1C[C@@H](Oc2nccc3cccc(C)c23)CN1C(=O)[C@@H](NC(=O)OC(C)(C)C)C(C)(C)C)C(=O)NS(=O)(=O)C1CC1 | 500 | 149 | > 100000 |  | 
C=C[C@@H]1C[C@]1(NC(=O)[C@@H]1C[C@@H](Oc2nccc3ccc(C)cc23)CN1C(=O)[C@@H](NC(=O)OC(C)(C)C)C(C)(C)C)C(=O)NS(=O)(=O)C1CC1 | 100 | 7 | 86000 |  | 
